One experiment concerns K562. Briefly: Growth inhibition of human K562 cells measured after 3 days by trypan blue assay. Type of experiment: functional. To be noted: K562, 72 h. In short, it runs like this: (§1)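 Human leukemia cells exposed to compound for 3 days. Growth assessed by trypan blue method with total cell counts, and inhibition calculated relative to untreated control cells. GI50 taken as the concentration giving 50% growth inhibition. Doxorubicin hydrochloride and gambogic acid included as positive controls.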

For a further experiment, the system named is HL-60. Briefly: Growth inhibition of human HL60 cells measured after 3 days by trypan blue assay. To be noted: HL-60, 72 h. Type of experiment: functional. In short, it runs like this: as §1

The structures appear in SMILES notation. Counter-ions that a name gives are not always drawn.

Consider `C=CC(C)(C)c1c(O)cc(O)c2c1O[C@]13CC4[C@H]([C@@H](OC)C1C2=O)[C@@](CC=C(C)C)(OC4(C)C)C3=O` (some centres undefined), for which the values for the GI50 in the experiment with K562 and with HL-60 were 3500 nM and 6500 nM, respectively.

With `COc1cccc2c1C(=O)c1c(O)c3c(c(O)c1C2=O)C[C@@](O)(C(=O)CO)C[C@@H]3O[C@H]1C[C@H](N)[C@H](O)[C@H](C)O1` [DOXORUBICIN HYDROCHLORIDE], the GI50 in the experiment with K562 and with HL-60 was 20 nM in each case.

As to `C=CC(C)(C)c1c(O)cc(O)c2c1O[C@]13C(C2=O)[C@@H](OC)[C@@H]2C[C@H]1C(C)(C)O[C@@]3(CC=C(C)C)C2=O` (some centres undefined), the GI50 in the experiment with K562 was determined as 3400 nM; in the experiment with HL-60, 7300 nM.

Turning to `C=CC(C)(C)c1c(O)cc(O)c2c1O[C@]13[C@H](C2=O)[C@@H](OCC)[C@@H]2C[C@H]1C(C)(C)OC3(CC=C(C)C)C2=O`, the GI50 is 2100 nM with K562 and 4500 nM with HL-60.

As for `CC(C)=CCC12OC(C)(C)C3CC4(Oc5c(c(O)cc6c5C(C)(C)[C@@H](C)O6)C(=O)C4=CC31)C2=O` (some centres undefined), the figures for the GI50 with K562 and in the experiment on HL-60 were 1700 nM and 700 nM, respectively.

For the compound `C=CC(C)(C)c1c(O)cc(O)c2c1OC13CC4C(C=C1C2=O)C(CC=C(C)C)(OC4(C)C)C3=O` (centres undefined), the GI50 with K562 was 1300 nM; in the experiment with HL-60 it was 800 nM.

In the case of `C=CC(C)(C)c1c(O)cc(O)c2c1OC13C(=CC4CC1C(C)(C)OC3(CC=C(C)C)C4=O)C2=O` (centres undefined), the concentration for 50% growth inhibition (GI50) with K562 is 1000 nM; with HL-60 it was 400 nM.

`C=CC(C)(C)c1c(OC)cc(O)c2c1OC13C(=CC4CC1C(C)(C)OC3(CC=C(C)C)C4=O)C2=O` (centres undefined): the GI50 with K562 amounted to 800 nM; with HL-60 it was 200 nM.

As for `C=CC(C)(C)c1c(OC)cc(O)c2c1OC13CC4C(C=C1C2=O)C(CC=C(C)C)(OC4(C)C)C3=O` (centres undefined), the GI50 in the experiment with K562 was determined as 1500 nM; with HL-60, 1000 nM.

With `CC(C)=CC[C@@]12OC(C)(C)[C@H]3C[C@H](C=C4C(=O)c5c(O)cc6c(c5O[C@]431)C(C)(C)[C@@H](C)O6)C2=O`, the GI50 in the experiment with K562 amounted to 2100 nM; with HL-60 it was 1200 nM.

`CC(C)=CCC12OC(C)(C)C3CC4(Oc5c(c(O)cc6c5C(C)(C)[C@H](C)O6)C(=O)C4=CC31)C2=O` (some centres undefined): the 50% growth inhibitory concentration (GI50) in the experiment on K562 came out at 1600 nM; in the experiment with HL-60 it was 900 nM.

Consider `CC(C)=CCC[C@]1(C)C=Cc2c(O)c3c(c(CC=C(C)C)c2O1)O[C@]12C(=C[C@@H]4C[C@H]1C(C)(C)O[C@@]2(C/C=C(/C)C(=O)O)C4=O)C3=O` [GAMBOGIC ACID], for which the GI50 with K562 amounted to 600 nM; in the experiment on HL-60, 300 nM.

For `CC(C)=CC[C@@]12OC(C)(C)[C@H]3C[C@H](C=C4C(=O)c5c(O)cc6c(c5O[C@]431)C(C)(C)[C@@H](CO)O6)C2=O`, the GI50 with K562 came to 2100 nM; in the experiment with HL-60, 1100 nM.

Regarding `C=CC(C)(C)c1c(O)cc(OC)c2c1OC13C(C2=O)[C@@H](OC)[C@@H]2C[C@H]1C(C)(C)O[C@@]3(CC=C(C)C)C2=O` (some centres undefined), the GI50 was found to be 1600 nM with K562 and 3400 nM in the experiment with HL-60.

Turning to `CC(C)=CC[C@@]12OC(C)(C)[C@H]3C[C@H](C=C4C(=O)c5c(O)cc6c(c5O[C@]431)C(C)(C)[C@H](CO)O6)C2=O`, the GI50 was determined as 2100 nM with K562 and 1100 nM in the experiment on HL-60.

In the case of `C=CC(C)(C)c1c(O)cc(O)c2c1O[C@]13[C@H](C2=O)[C@@H](OC)[C@@H]2C[C@H]1C(C)(C)O[C@@]3(/C=C/C(C)(C)O)C2=O`, the GI50 with K562 worked out at 3800 nM; with HL-60 it was 8800 nM.

As to `CC(C)=CC[C@@]12OC(C)(C)C3C[C@H](C=C4C(=O)c5c(O)cc6c(c5O[C@]431)C(C)(C)[C@H](C)O6)C2=O`, the GI50 turned out to be 3600 nM in the experiment on K562 and 1900 nM in the experiment with HL-60.

One may read the GI50 as the concentration giving 50% growth inhibition. Higher therefore signals less potent growth inhibition.

(Values after ChEMBL document CHEMBL4251713, “Bioassay- and Chemistry-Guided Isolation of Scalemic Caged Prenylxanthones from the Leaves of Garcinia bracteata” (2018).)
